Measurements published in ChEMBL document CHEMBL1154182 (J Med Chem, 2009).
Numbered stars: 1 amine (or outer) side, 2 acyl side, 3 side chain; on linkers, the order of the positions; unused ones are H or OH. Bridge positions count the residues as written; N and C are the ends. Square brackets hold non-standard residues; d marks the D form. Peptide text beside a SMILES is read from it. 1Nal = N[C@@H](Cc1cccc2ccccc12)C(=O)O; 2Nal = N[C@@H](Cc1ccc2ccccc2c1)C(=O)O; CH2 = C([*:1])[*:2]

Tests used:
[1] = target: Delta-type opioid receptor (Rattus norvegicus) (UniProt P33533); conditions: C6, 1 uM
Chain of Delta-type opioid receptor (Rattus norvegicus) (P33533 whole entry): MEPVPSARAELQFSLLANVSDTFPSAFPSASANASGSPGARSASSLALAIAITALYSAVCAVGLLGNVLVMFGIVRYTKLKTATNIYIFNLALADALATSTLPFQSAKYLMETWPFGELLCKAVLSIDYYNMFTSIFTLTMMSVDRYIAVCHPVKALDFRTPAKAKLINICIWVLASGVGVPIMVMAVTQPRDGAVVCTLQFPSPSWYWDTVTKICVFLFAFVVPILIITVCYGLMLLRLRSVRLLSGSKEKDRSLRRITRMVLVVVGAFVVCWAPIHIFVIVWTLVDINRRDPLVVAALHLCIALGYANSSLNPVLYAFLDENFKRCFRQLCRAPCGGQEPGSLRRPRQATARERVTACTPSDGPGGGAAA

[2] = target: T1, Delta-type opioid receptor (Rattus norvegicus, UniProt P33533); test: Displacement of [3H]diprenorphine from rat delta opioid receptor expressed in rat C6 cells after 1 hr by liquid scintillation counting; type: cell-based
T1 sequence (P33533 whole entry): as above
Summary of the method: (§1)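 Membranes from C6 glioma cells stably expressing rat MOR or DOR, or CHO cells expressing human KOR (10-20 μg protein), incubated with 0.2 nM [3H]diprenorphine and increasing peptide concentrations in 50 mM Tris-HCl pH 7.4 for 1 h at 25 °C. Filtered and counted by scintillation. Nonspecific binding defined with 10 μM naloxone.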

[3] = target: Delta-type opioid receptor (Rattus norvegicus) (UniProt P33533); test: Agonist activity at rat delta opioid receptor expressed in rat C6 cells assessed as stimulation of [35S]GTPgammaS binding at 10 uM after 1 hr by liquid scintillation counting relative to SNC80; type: functional, cell-based
Summary of the method: (§2)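 Membranes (20-30 μg protein) from C6-MOR, C6-DOR or CHO-KOR cells incubated 1 h at 25 °C in 50 mM Tris-HCl pH 7.4, 100 mM NaCl, 5 mM MgCl2 with 0.1 nM [35S]GTPγS, 100 μM GDP and peptide at 0.001-10000 nM or 10 μM. Filtered and counted.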

[4] = target: Mu-type opioid receptor (Rattus norvegicus) (UniProt P33535); test: Agonist activity at rat mu opioid receptor expressed in rat C6 cells assessed as stimulation of [35S]GTPgammaS binding at 10 uM after 1 hr by liquid scintillation counting relative to DAMGO; type: functional, cell-based
Chain of Mu-type opioid receptor (Rattus norvegicus) (P33535 whole entry): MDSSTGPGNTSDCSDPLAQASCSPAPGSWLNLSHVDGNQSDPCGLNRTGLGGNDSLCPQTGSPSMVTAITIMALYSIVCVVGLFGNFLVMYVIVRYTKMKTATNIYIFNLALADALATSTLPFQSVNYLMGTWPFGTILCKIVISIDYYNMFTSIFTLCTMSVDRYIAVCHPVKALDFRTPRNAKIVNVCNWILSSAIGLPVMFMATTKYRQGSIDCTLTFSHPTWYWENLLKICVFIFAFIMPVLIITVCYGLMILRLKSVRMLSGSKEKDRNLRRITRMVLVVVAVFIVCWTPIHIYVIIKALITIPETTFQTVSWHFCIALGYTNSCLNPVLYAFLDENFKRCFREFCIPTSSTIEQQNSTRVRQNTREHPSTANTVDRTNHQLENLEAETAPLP
Summary of the method: as §2

[5] = target: T2, Kappa-type opioid receptor (Homo sapiens, UniProt P41145); test: Agonist activity at human kappa opioid receptor expressed in CHO cells assessed as stimulation of [35S]GTPgammaS binding at 10 uM after 1 hr by liquid scintillation counting relative to U69593; type: functional, cell-based
T2 sequence (P41145 whole entry): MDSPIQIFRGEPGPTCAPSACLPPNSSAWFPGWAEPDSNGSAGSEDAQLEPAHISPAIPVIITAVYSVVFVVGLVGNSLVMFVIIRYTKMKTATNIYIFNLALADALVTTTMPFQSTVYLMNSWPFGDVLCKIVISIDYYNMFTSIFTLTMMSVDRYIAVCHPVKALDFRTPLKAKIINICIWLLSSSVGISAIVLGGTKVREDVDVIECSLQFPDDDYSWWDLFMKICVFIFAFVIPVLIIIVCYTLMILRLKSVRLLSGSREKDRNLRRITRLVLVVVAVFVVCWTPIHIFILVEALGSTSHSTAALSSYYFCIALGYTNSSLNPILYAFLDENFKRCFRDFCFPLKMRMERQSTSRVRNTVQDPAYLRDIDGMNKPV
Summary of the method: as §2

Mu-type opioid receptor [6] = target: T3, Mu-type opioid receptor (Rattus norvegicus, UniProt P33535); test: Displacement of [3H]diprenorphine from rat mu opioid receptor expressed in rat C6 cells after 1 hr by liquid scintillation counting; type: cell-based
T3 sequence (P33535 whole entry): as the sequence (P33535 whole entry) above
Summary of the method: as §1

[7] = target: T2, Kappa-type opioid receptor; test: Displacement of [3H]diprenorphine from human kappa opioid receptor expressed in CHO cells after 1 hr by liquid scintillation counting; type: cell-based
Summary of the method: as §1

[8] = target: T1, Delta-type opioid receptor; test: Agonist activity at rat delta opioid receptor expressed in rat C6 cells assessed as inhibition of forskolin-stimulated cAMP production after 30 mins by radioimmunoassay
Mu-type opioid receptor [9] = target: T3, Mu-type opioid receptor; test: Agonist activity at rat mu opioid receptor expressed in rat C6 cells assessed as stimulation of [35S]GTPgammaS binding after 1 hr by liquid scintillation counting; type: functional, cell-based
Summary of the method: as §2

[10] = target: Delta-type opioid receptor (Rattus norvegicus) (UniProt P33533); conditions: C6, 1 uM; remark: listed apart in the source
[11] = target: T2, Kappa-type opioid receptor; test: Agonist activity at human kappa opioid receptor expressed in CHO cells assessed as stimulation of [35S]GTPgammaS binding after 1 hr by liquid scintillation counting; type: functional, cell-based
Summary of the method: as §2

[12] = target: T1, Delta-type opioid receptor; test: Binding affinity to rat delta opioid receptor expressed in rat C6 cells; type: cell-based
Summary of the method: as §1

[13] = target: Delta-type opioid receptor (Rattus norvegicus) (UniProt P33533); test: Ratio of compound Ki to 5R,8S,11S,14S)-14-((S)-2-amino-3-(4-hydroxyphenyl)propanamido)-8,11-dibenzyl-7,10,13-trioxo-1,3-dithia-6,9,12-triazacyclopentadecane-5-carboxamide Ki for rat delta opioid receptor expressed in rat C6 cells; type: cell-based
[14] = target: T2, Kappa-type opioid receptor; test: Ratio of compound Ki to 5R,8S,11S,14S)-14-((S)-2-amino-3-(4-hydroxyphenyl)propanamido)-8,11-dibenzyl-7,10,13-trioxo-1,3-dithia-6,9,12-triazacyclopentadecane-5-carboxamide Ki for human kappa opioid receptor expressed in CHO cells; type: cell-based

## C=CCN1C[C@H](C)N([C@H](c2ccc(C(=O)N(CC)CC)cc2)c2cccc(OC)c2)C[C@H]1C
[1]
  inhibition: 67%

## NC(=O)[C@@H]1CSSC[C@@H](NC(=O)[C@@H](N)Cc2ccc(O)cc2)C(=O)N[C@@H](Cc2ccccc2)C(=O)N[C@@H](Cc2cccc3ccccc23)C(=O)N1 (H-Y[dC]F[1Nal]C-NH2; disulfide 2-5)
[2]
  Ki: 7.1 nM
[3]
  Efficacy: 15%
[4]
  Efficacy: 88%
[5]
  Efficacy: 100%
Mu-type opioid receptor [6]
  Ki: 2.5 nM
[7]
  Ki: 11 nM

## NC(=O)[C@@H]1CSCSC[C@@H](NC(=O)[C@@H](N)Cc2ccc(O)cc2)C(=O)N[C@@H](Cc2ccccc2)C(=O)N[C@@H](Cc2cccc3ccccc23)C(=O)N1 (H-Y[dC]F[1Nal]C-NH2; linker 2-5 via CH2)
[2]
  Ki: 5.2 nM
[3]
  Efficacy: 22%
[4]
  Efficacy: 100%
[5]
  Efficacy: 87%
Mu-type opioid receptor [6]
  Ki: 0.61 nM
[7]
  Ki: 6 nM

## NC(=O)[C@@H]1CSSC[C@@H](NC(=O)[C@@H](N)Cc2ccc(O)cc2)C(=O)N[C@@H](Cc2ccccc2)C(=O)N[C@@H](Cc2ccc3ccccc3c2)C(=O)N1 (H-Y[dC]F[2Nal]C-NH2; disulfide 2-5)
[2]
  Ki: 11 nM
[3]
  Efficacy: 2%
[4]
  Efficacy: 90%
[5]
  Efficacy: 49%
Mu-type opioid receptor [6]
  Ki: 1.2 nM
[7]
  Ki: 5.9 nM

## NC(=O)[C@@H]1CSCSC[C@@H](NC(=O)[C@@H](N)Cc2ccc(O)cc2)C(=O)N[C@@H](Cc2ccccc2)C(=O)N[C@@H](Cc2ccc3ccccc3c2)C(=O)N1 (H-Y[dC]F[2Nal]C-NH2; linker 2-5 via CH2)
[1]
  inhibition: 37%
[2]
  Ki: 0.48 nM
[8]
  EC50: 36 nM
[3]
  Efficacy: 7%
[4]
  Efficacy: 99%
Mu-type opioid receptor [9]
  EC50: 1.2 nM
[10]
  inhibition: 55%
[5]
  Efficacy: 89%
[11]
  EC50: 12 nM
Mu-type opioid receptor [6]
  Ki: 0.47 nM
[12]
  Ki: 2.1 nM
[7]
  Ki: 1.3 nM

## NC(=O)[C@@H]1CSSC[C@@H](NC(=O)[C@@H](N)Cc2ccc(O)cc2)C(=O)N[C@@H](Cc2cccc3ccccc23)C(=O)N[C@@H](Cc2ccccc2)C(=O)N1 (H-Y[dC][1Nal]FC-NH2; disulfide 2-5)
[2]
  Ki: 34 nM
[3]
  Efficacy: 0%
[4]
  Efficacy: 33%
[5]
  Efficacy: 59%
[13]
  Ratio Ki: > 10
Mu-type opioid receptor [6]
  Ki: 0.08 nM
[7]
  Ki: 21 nM

## NC(=O)[C@@H]1CSCSC[C@@H](NC(=O)[C@@H](N)Cc2ccc(O)cc2)C(=O)N[C@@H](Cc2cccc3ccccc23)C(=O)N[C@@H](Cc2ccccc2)C(=O)N1 (H-Y[dC][1Nal]FC-NH2; linker 2-5 via CH2)
[2]
  Ki: 34 nM
[3]
  Efficacy: 23%
[4]
  Efficacy: 91%
[5]
  Efficacy: 77%
[13]
  Ratio Ki: > 10
Mu-type opioid receptor [6]
  Ki: 0.33 nM
[7]
  Ki: 5.8 nM

## NC(=O)[C@@H]1CSSC[C@@H](NC(=O)[C@@H](N)Cc2ccc(O)cc2)C(=O)N[C@@H](Cc2ccc3ccccc3c2)C(=O)N[C@@H](Cc2ccccc2)C(=O)N1 (H-Y[dC][2Nal]FC-NH2; disulfide 2-5)
[14]
  Ratio Ki: > 10
[2]
  Ki: 55 nM
[3]
  Efficacy: 0.7%
[4]
  Efficacy: 34%
[5]
  Efficacy: 7.5%
[13]
  Ratio Ki: > 10
Mu-type opioid receptor [6]
  Ki: 0.72 nM
[7]
  Ki: 145 nM

## NC(=O)[C@@H]1CSCSC[C@@H](NC(=O)[C@@H](N)Cc2ccc(O)cc2)C(=O)N[C@@H](Cc2ccc3ccccc3c2)C(=O)N[C@@H](Cc2ccccc2)C(=O)N1 (H-Y[dC][2Nal]FC-NH2; linker 2-5 via CH2)
[14]
  Ratio Ki: > 10
[2]
  Ki: 15 nM
[3]
  Efficacy: 23%
[4]
  Efficacy: 34%
[5]
  Efficacy: 35%
[13]
  Ratio Ki: > 10
Mu-type opioid receptor [6]
  Ki: 0.47 nM
[7]
  Ki: 69 nM
